According to ChEMBL document CHEMBL2417373, “Substituted tetrahydroisoquinolines as selective antagonists for the orexin 1 receptor” (J Med Chem, 2013):
The source made the active and inactive calls. The calls are words filed in the database; no cut-off is given here.

Tests used:
Homo sapiens = species: Homo sapiens; assay: Selectivity ratio of Ke for OX2 receptor (unknown origin) to Ke for OX1 receptor (unknown origin)
[1] = target: T1, Orexin/Hypocretin receptor type 1 (Homo sapiens) (UniProt O43613); assay: Agonist activity at OX1 receptor (unknown origin) expressed in RD-HGA16 cells assessed as calcium mobilization at 10 uM by fluorescence assay; assay type: functional, cell-based
T1 sequence (whole entry): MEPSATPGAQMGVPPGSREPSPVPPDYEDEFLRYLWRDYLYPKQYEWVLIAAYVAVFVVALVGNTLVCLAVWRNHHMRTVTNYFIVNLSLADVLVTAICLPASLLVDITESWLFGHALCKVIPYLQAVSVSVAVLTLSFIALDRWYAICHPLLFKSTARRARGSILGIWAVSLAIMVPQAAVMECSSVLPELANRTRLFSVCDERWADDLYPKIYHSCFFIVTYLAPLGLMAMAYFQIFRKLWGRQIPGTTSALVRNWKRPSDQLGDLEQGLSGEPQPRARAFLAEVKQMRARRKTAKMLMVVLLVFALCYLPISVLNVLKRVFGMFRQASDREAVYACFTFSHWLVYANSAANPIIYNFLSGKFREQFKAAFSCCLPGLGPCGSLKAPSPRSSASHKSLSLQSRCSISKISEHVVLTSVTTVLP

[2] = target: T1, Orexin/Hypocretin receptor type 1 (Homo sapiens); assay: Antagonist activity at OX1 receptor (unknown origin) expressed in RD-HGA16 cells assessed as inhibition orexin A-induced calcium mobilization by fluorescence assay; assay type: functional, cell-based
Orexin receptor type 2 = target: T2, Orexin receptor type 2 (Homo sapiens, UniProt O43614); assay: Antagonist activity at OX2 receptor (unknown origin)
T2 sequence (O43614 whole entry): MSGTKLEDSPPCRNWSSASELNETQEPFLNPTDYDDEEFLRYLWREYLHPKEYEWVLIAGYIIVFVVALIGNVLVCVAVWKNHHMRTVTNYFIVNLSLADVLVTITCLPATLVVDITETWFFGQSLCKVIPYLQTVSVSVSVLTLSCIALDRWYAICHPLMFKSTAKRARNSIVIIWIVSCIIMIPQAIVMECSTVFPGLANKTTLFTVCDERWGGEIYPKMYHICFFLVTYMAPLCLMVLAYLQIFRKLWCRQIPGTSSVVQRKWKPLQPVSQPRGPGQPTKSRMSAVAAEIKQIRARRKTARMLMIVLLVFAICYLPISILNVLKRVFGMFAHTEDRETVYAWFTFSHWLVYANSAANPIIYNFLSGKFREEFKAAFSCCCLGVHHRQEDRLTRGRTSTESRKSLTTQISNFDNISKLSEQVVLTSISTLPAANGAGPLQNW

[3] = target: T3, Orexin receptor type 2 (Homo sapiens) (UniProt O43614); assay: Antagonist activity at OX2 receptor (unknown origin) expressed in RD-HGA16 cells assessed as inhibition orexin A-induced calcium mobilization by fluorescence assay; assay type: functional, cell-based
T3 sequence (whole entry): T2 sequence (O43614 whole entry)

Rattus norvegicus [4] = assay: Induction of conditioned place preference in Sprague-Dawley rat at 20 mg/kg, ip measured for 15 mins; assay type: organism-based; parameters: dose 20 mg/kg, route intraperitoneal; conditions: in vivo, 0.25 h
In short: (§1)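 Unbiased two-compartment place conditioning in rats. Pretest 30 min with free access, first 15 min scored. Rats excluded if >75% or <25% of time in one side. Eight alternating conditioning days, 30 min confinement, vehicle on odd days and drug on even days. In the combination group, compound was given 10 min before cocaine 10 mg/kg. Injection volume 1 mL/kg. Preference score = drug-side time on test day minus pretest.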

Rattus norvegicus [5] = assay: Antiaddictive activity in Sprague-Dawley rat assessed as reduction of cocaine-induced conditioned place preference at 20 mg/kg, ip administered 10 mins before cocaine challenge measured for 15 mins; assay type: functional, organism-based; parameters: dose 20 mg/kg; in short: as §1

Compound	Ratio (Homo sapiens)	Activity [1]	Ke(app) [2]	IC50 (Orexin receptor type 2)	Ke(app) [3]	Activity (Rattus norvegicus [4])	Activity (Rattus norvegicus [5])
CCCCOc1cc2c(cc1OC)CCN(CC(=O)NCc1ccccc1)C2Cc1ccc(OC)c(OC)c1 (stereo not given)	34.6	inactive	54.7 nM				
CNC(=O)[C@@H](c1ccccc1)N1CCc2cc(OC)c(OC)cc2[C@@H]1CCc1ccc(C(F)(F)F)cc1 [ALMOREXANT]				8.1 µM			
COc1ccc(CC2c3cc(OS(C)(=O)=O)c(OC)cc3CCN2CC(=O)NCc2ccccc2)cc1OC (stereo not given)	297	inactive	7.3 nM				
COc1ccc(CC2c3cc(OC)c(OC)cc3CCN2CC(=O)NCc2ccc(Cl)cc2)cc1OC (stereo not given)	14	inactive	162 nM				
CCCCCCCNC(=O)CN1CCc2cc(OC)c(OC)cc2C1Cc1ccc(OC)c(OC)c1 (stereo not given)	3.9	inactive	589 nM				
COc1ccc(CC2c3cc(OC)c(OC)cc3CCN2CC(=O)N[C@@H](C)c2ccccc2)cc1OC (single isomer, unassigned; diastereomer 2)	> 125	inactive	80 nM		> 10 µM		
COc1ccc(CC2c3cc(OCC(F)(F)F)c(OC)cc3CCN2CC(=O)NCc2cccnc2)cc1OC (stereo not given)		inactive	8.5 nM			Non-toxic	Active

The next lines start with results.

Ratio (Homo sapiens)	Activity [1]	Ke(app) [2]	IC50 (Orexin receptor type 2)	Ke(app) [3]	Compound	Activity (Rattus norvegicus [4])	Activity (Rattus norvegicus [5])
1.9	inactive	944 nM			COc1ccc(CC2c3cc(OC)c(OC)cc3CCN2CC(=O)Nc2ccccc2-c2ccccc2)cc1OC (stereo not given)		
95.1	inactive	30.5 nM			COc1ccc(CC2c3cc(OS(=O)(=O)c4ccccc4)c(OC)cc3CCN2CC(=O)NCc2ccccc2)cc1OC (stereo not given)		
15.9	inactive	41.1 nM			COc1ccc(CC2c3cc(OC)c(OC)cc3CCN2CC(=O)NC2CCCc3ccccc32)cc1OC (stereo not given)		
